Assay results reported in ChEMBL document CHEMBL3352013, “The design and synthesis of potent and selective inhibitors of Trypanosoma brucei glycogen synthase kinase 3 for the treatment of human african trypanosomiasis” (J Med Chem, 2014).
pEC50, pIC50: −log10 of the molar value.

Assays:
[1] = Inhibition of Trypanosoma brucei GSK3 using biotinylated GSP2 substrate by flashplate assay
How it was run: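 Radiometric Flashplate assay: 2.5 nM TbGSK3 short, 1 μM biotinylated GSP2, 1 μM ATP plus [γ-33P]-ATP. 10-point titration 30 μM to 0.3 nM final, 1% DMSO. IC50 averaged over two or more experiments; standard GW8510 used for reproducibility (MSR).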

[2] = biological target: Glycogen synthase kinase-3 (Homo sapiens, UniProt P49840+P49841); assay: Inhibition of human GSK3 using biotinylated GSP2 substrate by flashplate assay; format: protein assay
[3] = biological target: CDK2/Cyclin A2 (Homo sapiens, UniProt P24941); assay: Inhibition of human CDK2/cyclin A using Biotin-C6-PKTPKKAKKL substrate; format: protein-complex assay
[4] = Selectivity ratio, ratio of IC50 for human CDK2/cyclin A to IC50 for Trypanosoma brucei GSK3
[5] = tested on: Trypanosoma brucei brucei; assay: Trypanocidal activity against bloodstream stage of Trypanosoma brucei brucei assessed as inhibition of proliferation after 72 hrs; format: functional, organism-based
How it was run: (§1)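 Resazurin viability assay: 2 × 10³ cells/well (MRC5 in MEM + 10% FBS; bloodstream-form T. b. brucei in appropriate medium), compounds 50 μM to 0.5 nM, 37 °C, 5% CO₂ for 69 h, then resazurin 50 μM final for further 4 h; fluorescence read. Concentration giving 50% growth inhibition over 72 h; average of two or more experiments.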

[6] = tested on: MRC5; assay: Cytotoxicity against human MRC5 cells assessed as growth inhibition after 72 hrs; format: cell-based; details: MRC5, 72 h; how it was run: as §1
[7] = biological target: Dual specificity mitogen-activated protein kinase kinase 1 (Homo sapiens) (UniProt Q02750); assay: Inhibition of MKK1 (unknown origin) assessed as residual enzyme activity at 10 uM
Dual specificity mitogen-activated protein kinase kinase 1 (Homo sapiens), sequence (Q02750 whole entry): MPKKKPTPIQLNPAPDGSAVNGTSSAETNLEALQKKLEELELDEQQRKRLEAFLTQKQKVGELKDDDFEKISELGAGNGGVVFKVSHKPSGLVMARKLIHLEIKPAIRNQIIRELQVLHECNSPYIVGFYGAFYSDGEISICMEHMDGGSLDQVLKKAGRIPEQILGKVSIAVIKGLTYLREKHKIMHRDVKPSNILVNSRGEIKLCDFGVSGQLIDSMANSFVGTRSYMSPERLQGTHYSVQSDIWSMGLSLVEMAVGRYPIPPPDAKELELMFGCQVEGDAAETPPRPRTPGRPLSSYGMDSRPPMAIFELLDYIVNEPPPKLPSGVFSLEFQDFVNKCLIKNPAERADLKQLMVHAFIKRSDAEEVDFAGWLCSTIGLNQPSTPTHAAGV

[8] = biological target: Mitogen-activated protein kinase 1 (Homo sapiens) (UniProt P28482); assay: Inhibition of ERK2 (unknown origin) assessed as residual enzyme activity at 10 uM
Mitogen-activated protein kinase 1 (Homo sapiens), sequence (P28482 whole entry): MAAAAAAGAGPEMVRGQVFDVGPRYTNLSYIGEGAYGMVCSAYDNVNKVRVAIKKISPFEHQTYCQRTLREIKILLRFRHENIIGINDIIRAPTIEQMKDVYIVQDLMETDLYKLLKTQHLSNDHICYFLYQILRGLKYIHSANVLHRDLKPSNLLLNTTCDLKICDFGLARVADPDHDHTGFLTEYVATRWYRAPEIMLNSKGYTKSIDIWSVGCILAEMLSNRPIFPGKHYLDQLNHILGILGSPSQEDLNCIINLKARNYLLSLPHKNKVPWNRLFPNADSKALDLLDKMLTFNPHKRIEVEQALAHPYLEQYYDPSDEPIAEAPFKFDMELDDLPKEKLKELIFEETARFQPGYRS

[9] = biological target: Mitogen-activated protein kinase 8 (Homo sapiens) (UniProt P45983); assay: Inhibition of JNK1 (unknown origin) assessed as residual enzyme activity at 10 uM
Mitogen-activated protein kinase 8 (Homo sapiens), sequence (P45983 whole entry): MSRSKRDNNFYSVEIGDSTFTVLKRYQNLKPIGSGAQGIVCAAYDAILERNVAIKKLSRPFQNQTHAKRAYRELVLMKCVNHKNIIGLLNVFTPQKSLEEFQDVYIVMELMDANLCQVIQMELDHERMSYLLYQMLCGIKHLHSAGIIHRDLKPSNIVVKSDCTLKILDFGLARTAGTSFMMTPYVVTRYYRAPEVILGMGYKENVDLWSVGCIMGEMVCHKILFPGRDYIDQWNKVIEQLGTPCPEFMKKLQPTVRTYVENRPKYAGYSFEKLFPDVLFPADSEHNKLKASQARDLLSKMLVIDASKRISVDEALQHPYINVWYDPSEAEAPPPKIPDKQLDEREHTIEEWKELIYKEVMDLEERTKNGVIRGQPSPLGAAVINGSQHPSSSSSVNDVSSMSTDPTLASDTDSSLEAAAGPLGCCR

[10] = biological target: Mitogen-activated protein kinase 9 (Homo sapiens) (UniProt P45984); assay: Inhibition of JNK2 (unknown origin) assessed as residual enzyme activity at 10 uM
[11] = biological target: T1, Mitogen-activated protein kinase 15 (Homo sapiens) (UniProt Q8TD08); assay: Inhibition of ERK8 (unknown origin) assessed as residual enzyme activity at 10 uM
T1 sequence (whole entry): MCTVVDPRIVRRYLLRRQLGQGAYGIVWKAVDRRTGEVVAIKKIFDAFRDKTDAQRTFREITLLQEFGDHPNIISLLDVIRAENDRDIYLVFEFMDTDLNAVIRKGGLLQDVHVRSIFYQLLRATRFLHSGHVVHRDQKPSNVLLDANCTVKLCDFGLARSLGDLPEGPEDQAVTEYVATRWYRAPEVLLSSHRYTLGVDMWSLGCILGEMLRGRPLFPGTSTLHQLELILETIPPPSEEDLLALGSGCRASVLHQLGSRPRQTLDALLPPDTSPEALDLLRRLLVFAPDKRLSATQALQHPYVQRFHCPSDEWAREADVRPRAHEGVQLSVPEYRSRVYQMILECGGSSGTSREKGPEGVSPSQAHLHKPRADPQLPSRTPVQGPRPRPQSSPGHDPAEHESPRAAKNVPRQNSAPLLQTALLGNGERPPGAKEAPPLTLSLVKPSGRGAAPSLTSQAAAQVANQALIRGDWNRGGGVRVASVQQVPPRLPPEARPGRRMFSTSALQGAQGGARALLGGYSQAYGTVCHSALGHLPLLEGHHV

[12] = biological target: MAP kinase-activated protein kinase 2 (Homo sapiens) (UniProt P49137); assay: Inhibition of MAPKAP-K2 (unknown origin) assessed as residual enzyme activity at 10 uM
MAP kinase-activated protein kinase 2 (Homo sapiens), sequence (P49137 whole entry, looked up): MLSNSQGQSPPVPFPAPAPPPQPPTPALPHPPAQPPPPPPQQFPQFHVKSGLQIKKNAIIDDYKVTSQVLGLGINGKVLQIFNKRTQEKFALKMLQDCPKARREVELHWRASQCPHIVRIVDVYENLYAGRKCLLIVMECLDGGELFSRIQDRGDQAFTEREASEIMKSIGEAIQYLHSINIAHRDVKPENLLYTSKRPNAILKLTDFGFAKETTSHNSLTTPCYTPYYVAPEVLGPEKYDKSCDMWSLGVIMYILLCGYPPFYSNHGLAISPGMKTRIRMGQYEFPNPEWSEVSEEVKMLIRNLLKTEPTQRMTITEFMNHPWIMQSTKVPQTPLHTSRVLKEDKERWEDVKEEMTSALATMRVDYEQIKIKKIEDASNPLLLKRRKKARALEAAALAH

[13] = biological target: Glycogen synthase kinase-3 beta (Homo sapiens) (UniProt P49841); assay: Inhibition of GSK3b (unknown origin) assessed as residual enzyme activity at 10 uM
Glycogen synthase kinase-3 beta (Homo sapiens), sequence (P49841 whole entry, looked up): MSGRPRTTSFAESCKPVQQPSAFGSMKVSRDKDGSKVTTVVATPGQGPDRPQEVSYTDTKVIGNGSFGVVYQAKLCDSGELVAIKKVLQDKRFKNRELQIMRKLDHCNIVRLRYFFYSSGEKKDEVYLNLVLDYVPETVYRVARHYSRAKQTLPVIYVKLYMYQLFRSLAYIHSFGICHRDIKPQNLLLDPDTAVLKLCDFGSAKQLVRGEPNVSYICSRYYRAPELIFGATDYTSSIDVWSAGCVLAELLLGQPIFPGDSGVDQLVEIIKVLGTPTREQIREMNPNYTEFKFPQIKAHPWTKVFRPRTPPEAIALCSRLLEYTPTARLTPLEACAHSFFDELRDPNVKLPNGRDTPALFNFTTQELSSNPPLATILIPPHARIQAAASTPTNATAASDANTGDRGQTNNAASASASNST

[14] = biological target: Cyclin-dependent kinase 2 (Homo sapiens) (UniProt P24941); assay: Inhibition of CDK2 (unknown origin) assessed as residual enzyme activity at 10 uM
[15] = biological target: Maternal embryonic leucine zipper kinase (Homo sapiens) (UniProt Q14680); assay: Inhibition of MELK (unknown origin) assessed as residual enzyme activity at 10 uM
[16] = biological target: Dual specificity tyrosine-phosphorylation-regulated kinase 1A (Homo sapiens) (UniProt Q13627); assay: Inhibition of DYRK1A (unknown origin) assessed as residual enzyme activity at 10 uM
[17] = biological target: T2, Dual specificity tyrosine-phosphorylation-regulated kinase 2 (Homo sapiens) (UniProt Q92630); assay: Inhibition of DYRK2 (unknown origin) assessed as residual enzyme activity at 10 uM
T2 sequence (whole entry): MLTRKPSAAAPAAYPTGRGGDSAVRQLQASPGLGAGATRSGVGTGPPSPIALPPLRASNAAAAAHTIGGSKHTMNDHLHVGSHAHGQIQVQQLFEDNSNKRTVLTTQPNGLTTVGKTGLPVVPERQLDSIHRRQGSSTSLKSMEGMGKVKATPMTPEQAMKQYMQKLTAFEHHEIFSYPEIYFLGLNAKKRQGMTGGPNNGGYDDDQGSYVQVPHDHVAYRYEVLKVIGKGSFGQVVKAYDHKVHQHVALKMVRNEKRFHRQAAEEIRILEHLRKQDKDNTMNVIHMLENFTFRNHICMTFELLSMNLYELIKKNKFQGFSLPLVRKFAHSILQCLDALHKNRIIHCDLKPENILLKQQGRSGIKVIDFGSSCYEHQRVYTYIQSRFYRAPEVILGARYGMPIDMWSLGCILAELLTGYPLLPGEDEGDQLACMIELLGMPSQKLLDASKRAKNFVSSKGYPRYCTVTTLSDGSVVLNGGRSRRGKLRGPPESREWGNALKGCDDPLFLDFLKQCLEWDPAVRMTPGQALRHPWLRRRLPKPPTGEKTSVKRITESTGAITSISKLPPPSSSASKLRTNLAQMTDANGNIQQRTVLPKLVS

[18] = biological target: T3, Dual specificity tyrosine-phosphorylation-regulated kinase 3 (Homo sapiens) (UniProt O43781); assay: Inhibition of DYRK3 (unknown origin) assessed as residual enzyme activity at 10 uM
T3 sequence (whole entry): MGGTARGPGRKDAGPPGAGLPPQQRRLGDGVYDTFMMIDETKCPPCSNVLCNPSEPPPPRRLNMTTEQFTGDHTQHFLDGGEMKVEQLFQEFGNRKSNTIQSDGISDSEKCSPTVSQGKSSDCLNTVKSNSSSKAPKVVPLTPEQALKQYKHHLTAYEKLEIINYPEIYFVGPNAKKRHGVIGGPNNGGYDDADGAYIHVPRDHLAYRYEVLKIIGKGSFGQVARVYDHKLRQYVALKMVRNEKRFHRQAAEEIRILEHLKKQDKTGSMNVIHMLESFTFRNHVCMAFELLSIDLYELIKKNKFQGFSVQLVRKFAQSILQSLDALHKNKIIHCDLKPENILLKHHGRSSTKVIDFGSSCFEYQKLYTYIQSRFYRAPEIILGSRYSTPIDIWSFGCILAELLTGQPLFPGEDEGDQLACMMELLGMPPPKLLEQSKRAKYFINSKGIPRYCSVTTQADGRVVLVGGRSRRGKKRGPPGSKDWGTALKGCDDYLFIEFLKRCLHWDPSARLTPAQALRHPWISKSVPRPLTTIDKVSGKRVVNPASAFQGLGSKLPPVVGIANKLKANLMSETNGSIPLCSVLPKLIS

[19] = biological target: Serine/threonine-protein kinase pim-1 (Homo sapiens) (UniProt P11309); assay: Inhibition of PIM1 (unknown origin) assessed as residual enzyme activity at 10 uM
Serine/threonine-protein kinase pim-1 (Homo sapiens), sequence (P11309 whole entry, looked up): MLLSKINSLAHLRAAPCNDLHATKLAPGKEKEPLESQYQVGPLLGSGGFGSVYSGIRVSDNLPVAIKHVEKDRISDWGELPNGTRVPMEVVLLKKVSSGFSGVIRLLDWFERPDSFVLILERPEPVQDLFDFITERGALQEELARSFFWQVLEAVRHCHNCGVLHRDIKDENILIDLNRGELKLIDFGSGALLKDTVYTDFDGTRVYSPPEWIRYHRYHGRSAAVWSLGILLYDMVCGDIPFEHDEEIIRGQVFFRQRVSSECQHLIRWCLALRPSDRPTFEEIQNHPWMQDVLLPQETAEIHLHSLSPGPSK

[20] = biological target: Serine/threonine-protein kinase pim-3 (Homo sapiens) (UniProt Q86V86); assay: Inhibition of PIM3 (unknown origin) assessed as residual enzyme activity at 10 uM
[21] = biological target: Homeodomain-interacting protein kinase 2 (Homo sapiens) (UniProt Q9H2X6); assay: Inhibition of HIPK2 (unknown origin) assessed as residual enzyme activity at 10 uM
Homeodomain-interacting protein kinase 2 (Homo sapiens), sequence (Q9H2X6 whole entry, looked up): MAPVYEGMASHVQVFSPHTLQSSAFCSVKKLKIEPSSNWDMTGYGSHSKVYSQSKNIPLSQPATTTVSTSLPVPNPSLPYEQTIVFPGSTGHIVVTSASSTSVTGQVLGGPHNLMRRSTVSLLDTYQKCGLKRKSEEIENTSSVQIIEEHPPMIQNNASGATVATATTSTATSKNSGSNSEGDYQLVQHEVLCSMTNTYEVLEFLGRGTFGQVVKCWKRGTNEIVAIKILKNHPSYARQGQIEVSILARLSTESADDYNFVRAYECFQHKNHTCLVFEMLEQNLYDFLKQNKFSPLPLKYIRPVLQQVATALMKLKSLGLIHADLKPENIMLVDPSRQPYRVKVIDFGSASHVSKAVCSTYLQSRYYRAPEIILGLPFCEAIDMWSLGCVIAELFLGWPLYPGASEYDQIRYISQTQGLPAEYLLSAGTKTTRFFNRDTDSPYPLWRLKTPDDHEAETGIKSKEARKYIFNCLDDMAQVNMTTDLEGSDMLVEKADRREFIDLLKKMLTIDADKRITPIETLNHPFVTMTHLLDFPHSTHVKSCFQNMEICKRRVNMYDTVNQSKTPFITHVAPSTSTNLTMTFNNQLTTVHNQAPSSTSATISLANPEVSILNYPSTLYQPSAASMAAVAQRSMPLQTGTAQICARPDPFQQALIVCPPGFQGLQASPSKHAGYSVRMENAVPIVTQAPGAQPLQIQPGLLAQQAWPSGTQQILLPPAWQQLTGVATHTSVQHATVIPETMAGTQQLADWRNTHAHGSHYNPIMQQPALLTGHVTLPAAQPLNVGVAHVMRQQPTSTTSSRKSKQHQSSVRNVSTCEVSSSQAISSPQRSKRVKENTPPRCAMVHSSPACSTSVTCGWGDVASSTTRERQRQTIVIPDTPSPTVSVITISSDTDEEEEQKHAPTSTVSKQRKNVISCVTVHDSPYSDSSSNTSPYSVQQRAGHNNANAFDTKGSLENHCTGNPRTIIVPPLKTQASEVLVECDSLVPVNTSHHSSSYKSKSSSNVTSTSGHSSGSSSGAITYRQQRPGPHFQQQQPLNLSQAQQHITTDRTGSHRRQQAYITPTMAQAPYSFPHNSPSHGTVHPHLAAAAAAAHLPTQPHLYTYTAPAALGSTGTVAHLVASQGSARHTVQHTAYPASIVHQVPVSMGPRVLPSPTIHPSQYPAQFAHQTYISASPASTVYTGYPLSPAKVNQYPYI

[22] = biological target: Insulin-like growth factor 1 receptor (Homo sapiens) (UniProt P08069); assay: Inhibition of IGF-1R (unknown origin) assessed as residual enzyme activity at 10 uM
Insulin-like growth factor 1 receptor (Homo sapiens), sequence (P08069 31-736 limits assumed): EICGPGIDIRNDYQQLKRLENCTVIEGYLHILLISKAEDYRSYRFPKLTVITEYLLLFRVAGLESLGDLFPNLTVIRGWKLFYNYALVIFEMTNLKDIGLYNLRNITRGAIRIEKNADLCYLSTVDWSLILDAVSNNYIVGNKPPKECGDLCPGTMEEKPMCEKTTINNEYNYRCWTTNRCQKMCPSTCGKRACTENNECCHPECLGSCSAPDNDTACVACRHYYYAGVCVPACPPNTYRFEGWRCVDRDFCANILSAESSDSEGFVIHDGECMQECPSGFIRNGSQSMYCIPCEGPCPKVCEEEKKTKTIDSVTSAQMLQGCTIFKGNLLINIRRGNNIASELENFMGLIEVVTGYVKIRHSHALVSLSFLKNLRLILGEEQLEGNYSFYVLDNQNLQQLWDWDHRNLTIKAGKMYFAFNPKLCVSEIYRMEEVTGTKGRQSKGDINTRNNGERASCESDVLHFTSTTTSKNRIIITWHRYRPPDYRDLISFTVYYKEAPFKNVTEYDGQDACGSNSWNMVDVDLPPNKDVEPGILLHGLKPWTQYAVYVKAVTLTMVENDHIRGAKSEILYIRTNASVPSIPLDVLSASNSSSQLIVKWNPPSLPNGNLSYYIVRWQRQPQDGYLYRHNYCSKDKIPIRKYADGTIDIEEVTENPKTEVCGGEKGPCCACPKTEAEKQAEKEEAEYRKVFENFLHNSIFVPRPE
Insulin-like growth factor 1 receptor (Homo sapiens), sequence (P08069 741-1367 limits assumed): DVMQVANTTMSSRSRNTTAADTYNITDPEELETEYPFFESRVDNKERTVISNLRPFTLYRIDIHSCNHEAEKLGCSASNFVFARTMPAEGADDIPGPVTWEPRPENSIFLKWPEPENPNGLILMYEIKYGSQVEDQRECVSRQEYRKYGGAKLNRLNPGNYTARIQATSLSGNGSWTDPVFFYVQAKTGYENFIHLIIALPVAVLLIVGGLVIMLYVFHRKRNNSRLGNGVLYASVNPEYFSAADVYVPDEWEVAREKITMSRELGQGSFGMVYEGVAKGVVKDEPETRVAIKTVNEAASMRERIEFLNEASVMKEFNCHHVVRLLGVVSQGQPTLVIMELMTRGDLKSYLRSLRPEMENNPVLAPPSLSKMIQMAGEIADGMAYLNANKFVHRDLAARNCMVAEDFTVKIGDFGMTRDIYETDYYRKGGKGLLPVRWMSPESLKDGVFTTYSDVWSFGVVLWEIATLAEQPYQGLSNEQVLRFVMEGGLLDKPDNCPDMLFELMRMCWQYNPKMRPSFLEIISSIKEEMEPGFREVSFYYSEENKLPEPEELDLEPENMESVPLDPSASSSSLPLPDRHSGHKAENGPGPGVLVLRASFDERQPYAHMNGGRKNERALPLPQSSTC

[23] = Selectivity ratio, ratio of IC50 for human GSK3 to IC50 Trypanosoma brucei GSK3
[24] = biological target: Misshapen-like kinase 1 (Homo sapiens) (UniProt Q8N4C8); assay: Inhibition of MINK1 (unknown origin) assessed as residual enzyme activity at 10 uM

CO[C@H]1CC[C@H](NC(=O)c2n[nH]cc2NC(=O)c2ccc(-c3ccccc3)o2)CC1
pIC50 [1]: 8.15
IC50 [2]: < 5 nM
pIC50 [3]: 8.00
Ratio IC50 [4]: 1.4
pEC50 [5]: 6.52
pEC50 [6]: 7.00
Activity [7]: 17%
Activity [8]: 2%
Activity [9]: 8%
Activity [10]: 15%
Activity [11]: 7%
Activity [12]: 90%
Activity [13]: 0%
Activity [14]: 1%
Activity [15]: 13%
Activity [16]: 1%
Activity [17]: 1%
Activity [18]: 2%
Activity [19]: 13%
Activity [20]: 1%
Activity [21]: 4%
Activity [22]: 15%

COc1cccc(OC)c1C(=O)Nc1c[nH]nc1C(=O)N[C@H]1CC[C@H](OC)CC1
pIC50 [1]: 8.70
IC50 [2]: < 5 nM
Ratio IC50 [23]: < 2.5
pIC50 [3]: 6.72
Ratio IC50 [4]: 95
pEC50 [5]: 6.30
pEC50 [6]: 4.51
Activity [7]: 83%
Activity [8]: 51%
Activity [9]: 77%
Activity [10]: 82%
Activity [11]: 27%
Activity [12]: 33%
Activity [13]: 0%
Activity [14]: 9%
Activity [15]: 100%
Activity [16]: 84%
Activity [17]: 63%
Activity [18]: 100%
Activity [19]: 100%
Activity [20]: 94%
Activity [21]: 100%
Activity [22]: 100%

COc1cccc(OC)c1C(=O)Nc1c[nH]nc1C(=O)NCc1ccccc1
pIC50 [1]: 9.00
IC50 [2]: 330 nM
Ratio IC50 [23]: 330
pIC50 [3]: < 5.00
Ratio IC50 [4]: > 10000
pEC50 [5]: 5.23
pEC50 [6]: 4.30
Activity [7]: 76%
Activity [8]: 92%
Activity [9]: 71%
Activity [10]: 63%
Activity [11]: 47%
Activity [12]: 13%
Activity [13]: 10%
Activity [14]: 38%
Activity [15]: 96%
Activity [16]: 79%
Activity [17]: 28%
Activity [18]: 80%
Activity [19]: 92%
Activity [20]: 96%
Activity [21]: 93%
Activity [22]: 79%
Activity [24]: 18%
